One block for each compound: values may come before it.
Tests used:
[1] = test system: Cavia porcellus; test: Evaluated for the percent inhibition of arachidonate-induced air-way resistance at 60 min after dosing (0.1 mg/kg iv) in anesthetized guinea pig.; format: functional
In short: (§1)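 Anesthetized guinea pig dosed iv with antagonist at 0.1 mg/kg (some at 1.0 mg/kg). Arachidonic acid 0.5 mg/kg iv given as challenge 3 or 60 min later. Airway resistance, dynamic compliance and blood pressure recorded; percent inhibition of each response.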

[2] = test system: Cavia porcellus; test: Evaluated for the percent inhibition of arachidonate-induced hypertension resulting in decreases in blood pressure at 3 min after dosing (0.1 mg/kg iv) in anesthetized guinea pig.; format: functional; in short: as §1
[3] = species on record: Homo sapiens; test: Ability to inhibit platelet aggregation of human platelet-rich plasma (PRP) induced by 800 uM of AA-IPA (arachidonic acid); format: functional; conditions: read-out: I50
In short: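 Human platelet-rich plasma; aggregation triggered by arachidonic acid at 800 μM. Test acids were also checked against ADP (20 μM)-induced aggregation. I50 taken as the concentration inhibiting aggregation.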

[4] = test system: Cavia porcellus; test: Evaluated for the percent inhibition of arachidonate-induced air-way resistance at 3 min after dosing (0.1 mg/kg iv) in anesthetized guinea pig.; format: functional; in short: as §1
[5] = test system: Cavia porcellus; test: Evaluated for the percent inhibition of arachidonate-induced dynamic compliance at 3 min after dosing (0.1 mg/kg iv) in anesthetized guinea pig.; format: functional; in short: as §1
[6] = test system: Cavia porcellus; test: Evaluated for the percent inhibition of arachidonate-induced hypertension resulting in decreases in blood pressure at 60 min after dosing (0.1 mg/kg iv) in anesthetized guinea pig.; format: functional; in short: as §1
[7] = test system: Cavia porcellus; test: Evaluated for the percent inhibition of arachidonate-induced dynamic compliance at 60 min after dosing (0.1 mg/kg iv) in anesthetized guinea pig.; format: functional; in short: as §1
[8] = biological target: T1, Thromboxane A2 receptor (Homo sapiens, UniProt P21731); test: Binding affinity was determined from the inhibition of [3H]-SQ 29,548 binding to Thromboxane A2 receptor in human platelet membranes.; format: cell membranes
T1 sequence (P21731 whole entry): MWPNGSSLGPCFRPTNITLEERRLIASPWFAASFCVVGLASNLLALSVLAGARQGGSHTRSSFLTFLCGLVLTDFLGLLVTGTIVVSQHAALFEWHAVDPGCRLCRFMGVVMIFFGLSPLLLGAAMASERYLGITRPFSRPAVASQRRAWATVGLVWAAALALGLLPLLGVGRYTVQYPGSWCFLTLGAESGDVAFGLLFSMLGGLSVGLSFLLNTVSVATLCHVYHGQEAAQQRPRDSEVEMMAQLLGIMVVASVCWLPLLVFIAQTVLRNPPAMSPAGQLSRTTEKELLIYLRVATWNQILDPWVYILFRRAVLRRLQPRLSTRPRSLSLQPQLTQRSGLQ
In short: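 Radioligand binding to human platelet membranes with [5,6-3H2]-SQ 29,548 as tracer; Kd derived from inhibition of specific binding.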

[9] = species on record: Rattus norvegicus; test: Evaluated for its potency Rat aorta (RA) strips in the presence of increasing concentrations; format: functional; conditions: Rattus norvegicus, Aorta
In short: (§2)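 Rat aortic strips contracted by U-46,619 in cumulative dose-response curves, repeated with increasing antagonist concentrations; Kb from analysis of the rightward shift.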

[10] = species on record: Homo sapiens; test: Evaluated for ability to inhibit platelet aggregation of human platelet-rich plasma (PRP) induced by 11.9-epoxymethano-PGH2.; format: functional; conditions: Homo sapiens, Plasma; read-out: I50
In short: (§3)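 Human PRP aggregation induced by U-46,619 (11,9-epoxymethano-PGH2, stable PGH2/TxA2 mimic) at 5 or 10 μM; I50 reported. Values are single determinations unless otherwise noted.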

[11] = species on record: Cavia porcellus; test: Evaluated for its potency in Guinea pig trachea (GPT) spirals in the presence of increasing concentrations; format: functional; conditions: Cavia porcellus, Trachea
In short: (§4)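 Guinea pig tracheal spirals contracted by U-46,619 in cumulative dose-response curves, repeated with increasing antagonist concentrations; Kb from analysis of the rightward shift.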

[12] = species on record: Cavia porcellus; test: Evaluated for its potency in guinea pig trachea (GPT) spirals in the presence of increasing concentrations; format: functional; in short: as §4
[13] = species on record: Homo sapiens; test: Evaluated for ability to inhibit platelet aggregation of human platelet-rich plasma (PRP) induced by 11.9-epoxymethano-PGH2; format: functional; conditions: read-out: I50; in short: as §3
[14] = species on record: Rattus norvegicus; test: Evaluated for its potency in rat aorta (RA) strips in the presence of increasing concentrations; format: functional; in short: as §2

Compound: O=C(O)CCC/C=C/CC1C2CCC(O2)C1CNNC(=O)Nc1ccccc1 (racemic)
Inhibition [1]: 42%
Inhibition [2]: 151%
IC50 [3]: 90 nM
Inhibition [4]: 97%
Inhibition [5]: 96%
Inhibition [6]: 59%
Inhibition [7]: 56%

Compound: COc1ccc(NCC(=O)NCC2C3CCC(O3)C2C/C=C/CCCC(=O)O)cc1 (stereo unspecified)
IC50 ([3]; Homo sapiens, Plasma): 13500 nM

Compound: O=C(O)CCC/C=C/CC1C2CCC(O2)C1CNC(=O)NCc1ccccc1 (stereo unspecified)
IC50 ([3]; Homo sapiens, Plasma): 26000 nM

Compound: O=C(O)CCC/C=C/CC1C2CCC(O2)C1CNCC(=O)Nc1ccccc1 (stereo unspecified)
IC50 ([3]; Homo sapiens, Plasma): 5300 nM

Compound: O=C(O)CCC/C=C/CC1C2CCC(O2)C1CNNC(=O)Cc1ccccc1 (stereo unspecified)
IC50 ([3]; Homo sapiens, Plasma): 200 nM

Compound: O=C(O)CCC/C=C/CC1C2CCC(O2)C1CNC(=O)CCc1ccccc1 (stereo unspecified)
IC50 ([3]; Homo sapiens, Plasma): 3300 nM

Compound: O=C(O)CCC/C=C/CC1C2CCC(O2)C1CNNC(=O)Nc1ccccc1 (single isomer, unassigned; (+))
IC50 [3]: 20 nM

Compound: O=C(O)Cc1ccc(CCNS(=O)(=O)c2ccc(Cl)cc2)cc1 [DALTROBAN]
IC50 ([3]; Homo sapiens, Plasma): 630 nM

Further lines, with some results ahead:

IC50 ([3]; Homo sapiens, Plasma): 30000 nM
Compound: CCCCCCCNC(=O)CNC(=O)C1C2CCC(O2)C1C/C=C/CCCC(=O)O (stereo unspecified)

IC50 [3]: 900 nM
Compound: CCCCCC(=O)NC(C)C(=O)NCC1C2CCC(O2)C1C/C=C/CCCC(=O)O (stereo in doubt; 49)

IC50 ([3]; Homo sapiens, Plasma): 220 nM
Kd [8]: 8.3 nM
IC50 [10]: 1100 nM
Compound: CCCCCCCCC(=O)NCC(=O)NCC1C2CCC(O2)C1C/C=C/CCCC(=O)O (stereo unspecified)
Inhibition [1]: 31%
Inhibition [2]: 252%
Inhibition [4]: 99%
Inhibition [5]: 98%
Kb [9]: 7.1 nM
Inhibition [6]: 138%
Kb [11]: 1.4 nM
Inhibition [7]: 39%

IC50 ([3]; Homo sapiens, Plasma): 21 nM
IC50 [13]: 110 nM
Kd [8]: 41.4 nM
Compound: O=C(O)CCC/C=C/CC1C2CCC(O2)C1CNC(=O)CNC(=O)CSc1ccccc1 (stereo unspecified)
Kb [12]: 2.4 nM
Inhibition [1]: 53%
Inhibition [2]: 287%
Inhibition [4]: 98%
Inhibition [5]: 92%
Inhibition [6]: 235%
Inhibition [7]: 42%
Kb [14]: 1.8 nM

IC50 ([3]; Homo sapiens, Plasma): 1000 nM
Compound: CCCCNC(=O)NCC(=O)NCC1C2CCC(O2)C1C/C=C/CCCC(=O)O (stereo unspecified)

IC50 [3]: 53000 nM
Compound: CCCCCC(=O)NC(C)C(=O)NCC1C2CCC(O2)C1C/C=C/CCCC(=O)O (stereo in doubt; 48)

IC50 ([3]; Homo sapiens, Plasma): 15000 nM
Compound: CCCCCCCCC(=O)NCC1C2CCC(O2)C1C/C=C/CCCC(=O)O (stereo unspecified)

IC50 ([3]; Homo sapiens, Plasma): 500 nM
Compound: CCCCCNC(=O)CC(=O)NCC1C2CCC(O2)C1C/C=C/CCCC(=O)O (stereo unspecified)

IC50 ([3]; Homo sapiens, Plasma): 15 nM
IC50 [13]: 150 nM
Kd [8]: 4.2 nM
Compound: CC(C)(C)c1ccc(SCC(=O)NCC(=O)NCC2C3CCC(O3)C2C/C=C/CCCC(=O)O)cc1 (stereo unspecified)
Kb [12]: 0.1 nM
Inhibition [1]: 43%
Inhibition [2]: 191%
Inhibition [4]: 98%
Inhibition [5]: 95%
Inhibition [6]: 184%
Inhibition [7]: 26%
Kb [14]: 1.8 nM

IC50 ([3]; Homo sapiens, Plasma): 12000 nM
Compound: CCCCCCNCC1C2CCC(O2)C1C/C=C/CCCC(=O)O (stereo unspecified)

IC50 ([3]; Homo sapiens, Plasma): 2600 nM
Compound: O=C(O)CCC/C=C/CC1C2CCC(O2)C1CNC(=O)CNC(=O)c1ccccc1 (stereo unspecified)

IC50 ([3]; Homo sapiens, Plasma): 45 nM
IC50 [13]: 120 nM
Kd [8]: 1.1 nM
Compound: O=C(O)CCC/C=C/CC1C2CCC(O2)C1CNC(=O)CNC(=O)CCCC1CCCCC1 (stereo unspecified)
Kb [12]: 0.07 nM
Inhibition [1]: 84%
Inhibition [2]: 289%
Inhibition [4]: 99%
Inhibition [5]: 97%
Inhibition [6]: 289%
Inhibition [7]: 59%
Kb [14]: 0.9 nM

Source: ChEMBL document CHEMBL1124904, “7-Oxabicyclo[2.2.1]heptyl carboxylic acids as thromboxane A2 antagonists: aza omega-chain analogues” (J Med Chem, 1990)
